Peptide text beside a SMILES is read from it. * marks the point of attachment. Cbz = O=C(OCc1ccccc1)*

Sequence of Procathepsin L (P07711 whole entry): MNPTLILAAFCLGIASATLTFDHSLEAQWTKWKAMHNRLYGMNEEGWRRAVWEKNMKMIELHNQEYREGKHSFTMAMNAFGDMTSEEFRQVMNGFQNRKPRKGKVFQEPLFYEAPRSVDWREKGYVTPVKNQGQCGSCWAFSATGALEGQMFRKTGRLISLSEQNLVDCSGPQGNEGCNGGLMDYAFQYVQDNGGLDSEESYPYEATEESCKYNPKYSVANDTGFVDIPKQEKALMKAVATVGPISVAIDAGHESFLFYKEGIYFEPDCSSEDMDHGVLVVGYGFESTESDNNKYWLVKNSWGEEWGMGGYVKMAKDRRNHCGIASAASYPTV

For the first test, the species on record is Homo sapiens. The experiment in a line: Selectivity ratio of Ki for recombinant cathepsin-B (unknown origin) to Ki for recombinant cathepsin-L (unknown origin). The essentials:
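Selectivity factor FB = Ki(CatB)/Ki(CatL). Both Ki values come from kinetic runs with the recombinant enzymes, each using at least three inhibitor concentrations in duplicate.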
Turning to `NCCCC[C@H](NC(=O)[C@H](Cc1ccccc1)NC(=O)c1ccnc(-c2cc(C(=O)O)ccn2)c1)C(N)=O`, the Ratio Ki is 187.
Turning to `NCCCC[C@H](NC(=O)[C@H](Cc1ccccc1)NC(=O)c1ccc(Br)cc1)C(N)=O`, the Ratio Ki turned out to be 113.
For the molecule `NCCCC[C@H](NC(=O)[C@H](Cc1ccc(O)cc1)NC(=O)OCc1ccccc1)C(N)=O` (Cbz-Tyr-Lys-NH2), the Ratio Ki came out at 96.
On to `NCCCC[C@H](NC(=O)[C@H](Cc1ccccc1)NC(=O)c1c(F)c(F)c(F)c(F)c1F)C(N)=O`, for which the Ratio Ki turned out to be 20.
Still for that read-out and setting: the same measure for `NC(=O)[C@H](CCCC(N)O)NC(=O)[C@H](Cc1ccccc1)NC(=O)OCc1ccccc1` (some centres not stated): 64; for `CC(C)(C)c1ccc(C(=O)N[C@@H](Cc2ccccc2)C(=O)N[C@@H](CCCCN)C(N)=O)cc1`: 312; for `Cc1cccc(-c2ccc(C[C@H](NC(=O)OCc3ccccc3)C(=O)N[C@@H](CCCCN)C(N)=O)cc2)c1`: 156.
Turning to `NCCCC[C@H](NC(=O)[C@H](Cc1ccccc1)NC(=O)c1ccc2ccccc2c1)C(N)=O`, the Ratio Ki is 301.
Regarding `CN(C)c1ccc(C(=O)N[C@@H](Cc2ccccc2)C(=O)N[C@@H](CCCCN)C(N)=O)cc1`, the Ratio Ki turned out to be 9.
Same read-out and setting: the same measure for `CSCC[C@H](NC(=O)[C@H](Cc1ccccc1)NC(=O)OCc1ccccc1)C(N)=O` (Cbz-Phe-Met-NH2): 111; for `NCCCC[C@H](NC(=O)[C@H](Cc1ccc(-c2cccc(Cl)c2)cc1)NC(=O)OCc1ccccc1)C(N)=O`: 34.
Regarding `NCCCC[C@H](NC(=O)[C@H](Cc1ccc(-c2ccc(-c3ccccc3)cc2)cc1)NC(=O)OCc1ccccc1)C(N)=O`, the Ratio Ki was found to be 28.
The same measure, in the same setting: the same measure for `NCCCC[C@H](NC(=O)[C@H](Cc1ccccc1)NC(=O)[C@H](CCC(N)=O)NC(=O)OCc1ccccc1)C(N)=O` (Cbz-Gln-Phe-Lys-NH2): 506.
Same read-out and setting: the figure for `NCCCC[C@H](NC(=O)[C@H](Cc1ccccc1)NC(=O)c1ccc(N)nc1)C(N)=O` is 30.
In the case of `NCCCC[C@H](NC(=O)[C@H](Cc1c[nH]c2ccccc12)NC(=O)OCc1ccccc1)C(N)=O` (Cbz-Trp-Lys-NH2), the Ratio Ki was determined as 24.
Turning to `CC(=O)Oc1cccc(C(=O)N[C@@H](Cc2ccccc2)C(=O)N[C@@H](CCCCN)C(N)=O)c1`, the Ratio Ki was determined as 425.

The target of a further test is Cathepsin B (Homo sapiens, UniProt P07858). Nature of the test: Inhibition of recombinant cathepsin-B (unknown origin) using Z-Arg-Arg-AMC as substrate by fluorescence assay. The procedure, abridged:
(§1)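 Kinetic assay with recombinant enzyme. Peptide amide stock concentrations were set by amino-acid analysis. Ki was derived from at least three inhibitor concentrations, each measured in duplicate.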
In general, Ki refers to the equilibrium dissociation constant of an inhibitor or competing ligand from its target. With `NCCCC[C@H](NC(=O)[C@H](Cc1ccccc1)NC(=O)c1ccnc(-c2cc(C(=O)O)ccn2)c1)C(N)=O`, the Ki was 860 µM.
Still for that read-out and setting: the same measure for `NCCCC[C@H](NC(=O)[C@H](Cc1ccccc1)NC(=O)c1ccc(Br)cc1)C(N)=O`: 261 µM; for `NCCCC[C@H](NC(=O)[C@H](Cc1ccc(O)cc1)NC(=O)OCc1ccccc1)C(N)=O` (Cbz-Tyr-Lys-NH2): 135 µM; for `NCCCC[C@H](NC(=O)[C@H](Cc1ccccc1)NC(=O)c1c(F)c(F)c(F)c(F)c1F)C(N)=O`: 134 µM.
Same read-out and setting: the figure for `NC(=O)[C@H](CCCC(N)O)NC(=O)[C@H](Cc1ccccc1)NC(=O)OCc1ccccc1` (some centres not stated) is 1730 µM.
Same read-out and setting: the figure for `CC(C)(C)c1ccc(C(=O)N[C@@H](Cc2ccccc2)C(=O)N[C@@H](CCCCN)C(N)=O)cc1` is 312 µM; for `Cc1cccc(-c2ccc(C[C@H](NC(=O)OCc3ccccc3)C(=O)N[C@@H](CCCCN)C(N)=O)cc2)c1` it is 389 µM.
Consider `NCCCC[C@H](NC(=O)[C@H](Cc1ccccc1)NC(=O)c1ccc2ccccc2c1)C(N)=O`, for which the Ki came to 301 µM.
The same measure, in the same setting: the same measure for `CN(C)c1ccc(C(=O)N[C@@H](Cc2ccccc2)C(=O)N[C@@H](CCCCN)C(N)=O)cc1`: 26 µM; for `CSCC[C@H](NC(=O)[C@H](Cc1ccccc1)NC(=O)OCc1ccccc1)C(N)=O` (Cbz-Phe-Met-NH2): 7100 µM; for `NCCCC[C@H](NC(=O)[C@H](Cc1ccc(-c2cccc(Cl)c2)cc1)NC(=O)OCc1ccccc1)C(N)=O`: 58 µM.
With `NCCCC[C@H](NC(=O)[C@H](Cc1ccc(-c2ccc(-c3ccccc3)cc2)cc1)NC(=O)OCc1ccccc1)C(N)=O`, the inhibitory constant (Ki) was found to be 74 µM.
For the molecule `NCCCC[C@H](NC(=O)[C@H](Cc1ccccc1)NC(=O)[C@H](CCC(N)=O)NC(=O)OCc1ccccc1)C(N)=O` (Cbz-Gln-Phe-Lys-NH2), the Ki stood at 3550 µM.
The same measure, in the same setting: the figure for `NCCCC[C@H](NC(=O)[C@H](Cc1ccccc1)NC(=O)c1ccc(N)nc1)C(N)=O` is 148 µM; for `NCCCC[C@H](NC(=O)[C@H](Cc1c[nH]c2ccccc12)NC(=O)OCc1ccccc1)C(N)=O` (Cbz-Trp-Lys-NH2) it is 100 µM.
As to `CC(=O)Oc1cccc(C(=O)N[C@@H](Cc2ccccc2)C(=O)N[C@@H](CCCCN)C(N)=O)c1`, the inhibitory constant (Ki) was 1020 µM.

The target in another test is Procathepsin L (Homo sapiens, UniProt P07711). The experiment in a line: Inhibition of recombinant cathepsin-L (unknown origin) using Z-Phe-Arg-AMC as substrate by fluorescence assay. The essentials:
as §1
For `NC(=O)[C@H](N)NC(=O)[C@H](Cc1ccccc1)NC(=O)OCc1ccccc1`, the inhibition constant (Ki) was determined as 28 µM.
Regarding `CC(C)[C@H](NC(=O)[C@H](Cc1ccccc1)NC(=O)OCc1ccccc1)C(N)=O` (Cbz-Phe-Val-NH2), the Ki was determined as 17 µM.
`C[C@H](NC(=O)[C@H](Cc1ccccc1)NC(=O)OCc1ccccc1)C(N)=O`: the Ki came out at 16 µM.
Same read-out and setting: the figure for `NCCCC[C@H](NC(=O)[C@H](Cc1ccccc1)NC(=O)c1ccnc(-c2cc(C(=O)O)ccn2)c1)C(N)=O` is 4.6 µM; for `NCCCC[C@H](NC(=O)[C@H](Cc1ccccc1)NC(=O)c1ccc(Br)cc1)C(N)=O` it is 2.3 µM.
On the same count and under the same terms, the figure for `NCCCC[C@H](NC(=O)[C@H](Cc1ccc(O)cc1)NC(=O)OCc1ccccc1)C(N)=O` (Cbz-Tyr-Lys-NH2) is 1.4 µM; for `NCCCC[C@H](NC(=O)[C@H](Cc1ccccc1)NC(=O)c1c(F)c(F)c(F)c(F)c1F)C(N)=O` it is 6.8 µM; for `NC(=O)[C@H](CCCC(N)O)NC(=O)[C@H](Cc1ccccc1)NC(=O)OCc1ccccc1` (some centres not stated) it is 27 µM.
Take `CC(C)(C)c1ccc(C(=O)N[C@@H](Cc2ccccc2)C(=O)N[C@@H](CCCCN)C(N)=O)cc1`: the inhibitory constant (Ki) was found to be 1 µM.
On to `Cc1cccc(-c2ccc(C[C@H](NC(=O)OCc3ccccc3)C(=O)N[C@@H](CCCCN)C(N)=O)cc2)c1`, for which the Ki came out at 2.5 µM.
With `NCCCC[C@H](NC(=O)[C@H](Cc1ccccc1)NC(=O)c1ccc2ccccc2c1)C(N)=O`, the Ki came out at 1 µM.
Regarding `CN(C)c1ccc(C(=O)N[C@@H](Cc2ccccc2)C(=O)N[C@@H](CCCCN)C(N)=O)cc1`, the inhibitory constant (Ki) is 2.9 µM.
The same measure, in the same setting: the same measure for `NC(=O)[C@H](Cc1c[nH]cn1)NC(=O)[C@H](Cc1ccccc1)NC(=O)OCc1ccccc1` (Cbz-Phe-His-NH2): 14 µM; for `CSCC[C@H](NC(=O)[C@H](Cc1ccccc1)NC(=O)OCc1ccccc1)C(N)=O` (Cbz-Phe-Met-NH2): 64 µM; for `NCCCC[C@H](NC(=O)[C@H](Cc1ccc(-c2cccc(Cl)c2)cc1)NC(=O)OCc1ccccc1)C(N)=O`: 1.7 µM.
`NCCCC[C@H](NC(=O)[C@H](Cc1ccc(-c2ccc(-c3ccccc3)cc2)cc1)NC(=O)OCc1ccccc1)C(N)=O`: the Ki came to 2.6 µM.
Same read-out and setting: the same measure for `NCCCC[C@H](NC(=O)[C@H](Cc1ccccc1)NC(=O)[C@H](CCC(N)=O)NC(=O)OCc1ccccc1)C(N)=O` (Cbz-Gln-Phe-Lys-NH2): 7 µM; for `NCCCC[C@H](NC(=O)[C@H](Cc1ccccc1)NC(=O)c1ccc(N)nc1)C(N)=O`: 5 µM.
Still for that read-out and setting: the same measure for `NCCCC[C@H](NC(=O)[C@H](Cc1c[nH]c2ccccc12)NC(=O)OCc1ccccc1)C(N)=O` (Cbz-Trp-Lys-NH2): 4.2 µM; for `CC(=O)Oc1cccc(C(=O)N[C@@H](Cc2ccccc2)C(=O)N[C@@H](CCCCN)C(N)=O)c1`: 2.4 µM.
